Legend:
Format in all cases: cell-based
KV3.3 = target: T1, KV3.3 (Mus musculus, UniProt Q63959); assay: whole-cell patch-clamp, off-target channel, 10 μM compound; details: vs 0.1% DMSO
T1 sequence (Q63959 1-769): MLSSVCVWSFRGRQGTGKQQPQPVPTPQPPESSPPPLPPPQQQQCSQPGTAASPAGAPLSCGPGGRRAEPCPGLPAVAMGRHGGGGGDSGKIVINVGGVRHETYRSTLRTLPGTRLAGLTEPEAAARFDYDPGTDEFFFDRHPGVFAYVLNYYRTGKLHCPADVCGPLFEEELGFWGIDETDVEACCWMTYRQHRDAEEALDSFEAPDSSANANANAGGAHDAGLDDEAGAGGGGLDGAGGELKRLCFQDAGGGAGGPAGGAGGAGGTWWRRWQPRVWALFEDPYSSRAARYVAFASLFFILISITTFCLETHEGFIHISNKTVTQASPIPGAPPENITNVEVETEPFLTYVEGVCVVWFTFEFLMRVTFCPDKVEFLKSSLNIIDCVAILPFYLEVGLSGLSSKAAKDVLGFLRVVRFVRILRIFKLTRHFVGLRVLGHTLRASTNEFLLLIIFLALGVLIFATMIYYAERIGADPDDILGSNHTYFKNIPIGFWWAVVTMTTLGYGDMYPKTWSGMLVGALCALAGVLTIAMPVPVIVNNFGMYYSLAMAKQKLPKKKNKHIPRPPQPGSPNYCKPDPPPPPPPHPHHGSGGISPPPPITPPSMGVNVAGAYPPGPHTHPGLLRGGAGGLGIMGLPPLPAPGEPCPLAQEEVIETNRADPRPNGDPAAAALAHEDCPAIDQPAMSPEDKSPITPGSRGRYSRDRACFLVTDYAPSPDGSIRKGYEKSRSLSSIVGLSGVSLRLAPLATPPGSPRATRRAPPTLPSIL
Method in brief: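 KV channels in transiently transfected HEK293T cells, whole-cell. Pipette (mM): 140 KCl, 2.5 MgCl2, 11 EGTA, 10 HEPES, pH 7.4. Bath (mM): 145 NaCl, 2.8 KCl, 2 CaCl2, 1 MgCl2, 10 glucose, 10 HEPES, pH 7.4. 0.1% DMSO bath applied, then 10 μM test compound. DMSO vs compound inhibition ratio compared by unpaired t-test, n = 5.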

ASIC1a = ASIC1a (Rattus norvegicus, UniProt P55926); assay: whole-cell patch-clamp, off-target channel, 10 μM compound; details: vs 0.1% DMSO
ASIC1a, sequence (P55926 whole entry): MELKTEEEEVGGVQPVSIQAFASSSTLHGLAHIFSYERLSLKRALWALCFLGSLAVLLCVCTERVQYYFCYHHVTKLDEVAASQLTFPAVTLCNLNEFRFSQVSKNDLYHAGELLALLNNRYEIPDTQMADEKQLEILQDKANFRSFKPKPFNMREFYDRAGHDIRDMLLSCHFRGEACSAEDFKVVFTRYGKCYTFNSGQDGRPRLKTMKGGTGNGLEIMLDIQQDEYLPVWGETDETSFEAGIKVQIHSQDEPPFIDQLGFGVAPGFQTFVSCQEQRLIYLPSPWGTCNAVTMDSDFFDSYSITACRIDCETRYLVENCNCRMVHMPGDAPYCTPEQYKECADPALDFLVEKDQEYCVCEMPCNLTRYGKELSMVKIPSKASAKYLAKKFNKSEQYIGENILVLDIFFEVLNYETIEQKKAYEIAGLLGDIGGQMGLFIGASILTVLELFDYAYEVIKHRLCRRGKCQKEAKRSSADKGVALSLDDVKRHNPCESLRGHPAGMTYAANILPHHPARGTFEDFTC
Method in brief: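 ASIC channels in transfected HEK293T cells, whole-cell. Pipette (mM): 140 CsF, 11 EGTA, 1 CaCl2, 2 TEA-Cl, 4 MgCl2, 10 HEPES, pH 7.3. NaCl-based bath with 20 mM HEPES (pH 7.4) or 20 mM MES (pH 5.5). 0.1% DMSO bath applied before 10 μM test compound. Inhibition ratios compared by unpaired t-test, n = 5.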

hERG = hERG (Homo sapiens, UniProt Q12809); assay: whole-cell patch-clamp, off-target channel, 10 μM compound
hERG, sequence (Q12809 whole entry): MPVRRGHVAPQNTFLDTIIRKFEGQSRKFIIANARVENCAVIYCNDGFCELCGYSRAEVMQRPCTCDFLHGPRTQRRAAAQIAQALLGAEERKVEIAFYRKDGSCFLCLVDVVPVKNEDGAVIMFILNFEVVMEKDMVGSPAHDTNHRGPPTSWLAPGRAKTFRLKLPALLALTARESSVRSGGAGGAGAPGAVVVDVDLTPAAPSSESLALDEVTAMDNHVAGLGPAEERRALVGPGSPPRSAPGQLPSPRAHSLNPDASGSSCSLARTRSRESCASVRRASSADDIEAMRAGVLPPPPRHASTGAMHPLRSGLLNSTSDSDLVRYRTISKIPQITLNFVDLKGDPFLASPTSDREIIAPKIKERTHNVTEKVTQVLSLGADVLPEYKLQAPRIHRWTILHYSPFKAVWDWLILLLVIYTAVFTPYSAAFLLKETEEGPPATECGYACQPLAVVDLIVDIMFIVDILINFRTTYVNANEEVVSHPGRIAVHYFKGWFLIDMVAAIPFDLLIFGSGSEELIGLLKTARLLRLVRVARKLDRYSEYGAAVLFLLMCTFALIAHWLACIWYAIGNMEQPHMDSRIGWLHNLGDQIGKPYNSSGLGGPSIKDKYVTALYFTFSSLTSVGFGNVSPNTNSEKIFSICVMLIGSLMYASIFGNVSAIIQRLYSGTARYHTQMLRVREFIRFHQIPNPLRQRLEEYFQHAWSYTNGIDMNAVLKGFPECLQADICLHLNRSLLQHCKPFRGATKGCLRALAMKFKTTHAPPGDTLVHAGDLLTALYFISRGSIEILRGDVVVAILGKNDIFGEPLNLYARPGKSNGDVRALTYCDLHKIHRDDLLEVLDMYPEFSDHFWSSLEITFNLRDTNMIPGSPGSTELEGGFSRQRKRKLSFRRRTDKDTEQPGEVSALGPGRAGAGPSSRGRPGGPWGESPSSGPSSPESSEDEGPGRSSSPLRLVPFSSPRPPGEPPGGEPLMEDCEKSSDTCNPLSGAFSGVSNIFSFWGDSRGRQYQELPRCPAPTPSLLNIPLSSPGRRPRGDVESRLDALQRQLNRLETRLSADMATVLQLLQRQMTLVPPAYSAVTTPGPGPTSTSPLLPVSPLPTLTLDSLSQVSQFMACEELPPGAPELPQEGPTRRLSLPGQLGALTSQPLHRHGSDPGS
Method in brief: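 hERG, transiently transfected HEK293T cells, whole-cell recording 16–24 h after seeding. Bath containing 0.1% DMSO applied first, then 10 μM test compound. Inhibition ratio from DMSO compared with that from compound by unpaired t-test, n = 5.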

NaV1.5 = NaV1.5 (Homo sapiens, UniProt Q14524); assay: whole-cell patch-clamp, off-target channel, 10 μM compound
NaV1.5, sequence (Q14524 whole entry): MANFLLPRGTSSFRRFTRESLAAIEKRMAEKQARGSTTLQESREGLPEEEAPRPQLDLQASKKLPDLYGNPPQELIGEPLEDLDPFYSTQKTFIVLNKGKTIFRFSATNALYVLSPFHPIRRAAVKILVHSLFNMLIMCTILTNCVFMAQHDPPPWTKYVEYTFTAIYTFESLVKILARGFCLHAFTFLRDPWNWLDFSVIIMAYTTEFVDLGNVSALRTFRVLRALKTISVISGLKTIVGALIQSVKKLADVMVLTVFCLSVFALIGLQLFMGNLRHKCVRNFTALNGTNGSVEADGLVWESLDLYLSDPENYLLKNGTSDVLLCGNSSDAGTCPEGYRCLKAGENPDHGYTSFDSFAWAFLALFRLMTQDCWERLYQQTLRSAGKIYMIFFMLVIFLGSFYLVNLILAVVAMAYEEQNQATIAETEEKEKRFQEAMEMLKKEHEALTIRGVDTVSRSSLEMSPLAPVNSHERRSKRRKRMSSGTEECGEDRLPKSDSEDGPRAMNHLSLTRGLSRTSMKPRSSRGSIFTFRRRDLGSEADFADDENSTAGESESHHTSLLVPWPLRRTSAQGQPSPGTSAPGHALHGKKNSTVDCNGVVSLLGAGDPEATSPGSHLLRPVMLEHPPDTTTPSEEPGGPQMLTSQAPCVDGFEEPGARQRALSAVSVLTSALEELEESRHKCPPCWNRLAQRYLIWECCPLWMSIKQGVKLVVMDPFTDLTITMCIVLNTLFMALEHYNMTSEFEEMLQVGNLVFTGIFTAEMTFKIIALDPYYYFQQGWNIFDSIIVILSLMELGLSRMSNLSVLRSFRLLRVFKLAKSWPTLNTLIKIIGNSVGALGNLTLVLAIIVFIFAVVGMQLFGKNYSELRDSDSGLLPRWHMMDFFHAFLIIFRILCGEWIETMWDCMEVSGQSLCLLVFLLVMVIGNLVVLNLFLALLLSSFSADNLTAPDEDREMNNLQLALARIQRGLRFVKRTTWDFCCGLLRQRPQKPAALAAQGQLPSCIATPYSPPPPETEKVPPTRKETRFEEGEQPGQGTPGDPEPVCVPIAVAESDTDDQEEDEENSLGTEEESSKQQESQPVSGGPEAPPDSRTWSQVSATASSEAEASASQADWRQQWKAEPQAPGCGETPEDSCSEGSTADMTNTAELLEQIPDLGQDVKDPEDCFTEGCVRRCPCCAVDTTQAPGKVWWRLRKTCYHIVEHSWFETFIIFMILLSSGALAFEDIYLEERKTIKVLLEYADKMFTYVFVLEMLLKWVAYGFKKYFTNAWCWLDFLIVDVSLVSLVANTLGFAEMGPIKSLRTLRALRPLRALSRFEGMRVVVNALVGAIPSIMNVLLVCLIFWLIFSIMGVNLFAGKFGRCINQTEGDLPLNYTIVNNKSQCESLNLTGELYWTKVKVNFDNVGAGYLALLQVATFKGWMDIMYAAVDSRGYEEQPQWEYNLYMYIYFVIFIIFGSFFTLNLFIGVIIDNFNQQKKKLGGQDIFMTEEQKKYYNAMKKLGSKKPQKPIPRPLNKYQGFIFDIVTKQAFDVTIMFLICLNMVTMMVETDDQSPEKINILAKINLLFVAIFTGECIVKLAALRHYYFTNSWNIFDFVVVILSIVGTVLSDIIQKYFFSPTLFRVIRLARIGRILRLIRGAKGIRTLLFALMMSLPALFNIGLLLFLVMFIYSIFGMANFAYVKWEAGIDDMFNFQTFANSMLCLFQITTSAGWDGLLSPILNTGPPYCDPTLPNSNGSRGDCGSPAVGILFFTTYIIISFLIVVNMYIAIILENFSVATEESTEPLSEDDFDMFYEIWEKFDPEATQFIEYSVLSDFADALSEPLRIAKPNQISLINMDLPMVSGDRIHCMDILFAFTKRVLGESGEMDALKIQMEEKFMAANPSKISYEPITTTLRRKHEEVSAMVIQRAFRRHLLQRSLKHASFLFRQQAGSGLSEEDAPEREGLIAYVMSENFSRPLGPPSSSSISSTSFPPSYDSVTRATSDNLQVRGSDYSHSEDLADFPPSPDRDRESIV
Method in brief: (§1)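 NaV channels, transiently transfected HEK293T cells, whole-cell, 16–24 h after seeding. Pipette (mM): 140 CsF, 1 EGTA, 10 NaCl, 10 HEPES, pH 7.4. Bath (mM): 140 NaCl, 5 KCl, 2 CaCl2, 1 MgCl2, 10 glucose, 10 HEPES, pH 7.4. Bath with 0.1% DMSO applied before 10 μM test compound. Inhibition ratios compared by unpaired t-test, n = 5.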

Kir2.1 = Kir2.1 (Homo sapiens, UniProt P63252); assay: whole-cell patch-clamp, off-target channel, 10 μM compound; details: vs 0.1% DMSO
Kir2.1, sequence (P63252 whole entry): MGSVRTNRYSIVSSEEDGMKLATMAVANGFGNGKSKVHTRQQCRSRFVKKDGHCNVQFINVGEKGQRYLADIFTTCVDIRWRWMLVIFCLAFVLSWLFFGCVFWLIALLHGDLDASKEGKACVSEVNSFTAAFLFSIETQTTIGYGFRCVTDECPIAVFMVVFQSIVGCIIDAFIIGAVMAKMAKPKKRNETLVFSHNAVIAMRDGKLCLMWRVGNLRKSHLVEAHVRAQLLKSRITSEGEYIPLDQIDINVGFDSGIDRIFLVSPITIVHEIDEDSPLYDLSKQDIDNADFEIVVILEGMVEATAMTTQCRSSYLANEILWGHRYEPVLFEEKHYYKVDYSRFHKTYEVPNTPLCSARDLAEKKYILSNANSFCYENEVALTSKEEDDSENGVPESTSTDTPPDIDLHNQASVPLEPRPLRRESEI

CaV3.1 = CaV3.1 (Homo sapiens, UniProt O43497); assay: whole-cell patch-clamp, off-target channel, 10 μM compound
Method in brief: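 CaV channels in transfected HEK293T cells, whole-cell. Pipette (mM): 120 CsMeSO3, 2 Mg-ATP, 11 EGTA, 10 HEPES, pH 7.4. Bath (mM): 138 NaCl, 5.6 KCl, 2.6 CaCl2, 20 TEA-Cl, 5 glucose, 5 HEPES, pH 7.4. 0.1% DMSO bath applied before 10 μM test compound. Inhibition ratios compared by unpaired t-test, n = 5.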

NaV1.7 = NaV1.7 (Homo sapiens, UniProt Q15858); assay: whole-cell patch-clamp, off-target channel, 10 μM compound
Method in brief: as §1

[1] = target: T2, mouse Otop1 (mOtop1) channels (Mus musculus, UniProt Q80VM9); assay: whole-cell patch-clamp, peak currents: current density and "on-cell" analysis; details: for effect on mOtop1 current density: 10 μM
T2 sequence (Q80VM9 1-600): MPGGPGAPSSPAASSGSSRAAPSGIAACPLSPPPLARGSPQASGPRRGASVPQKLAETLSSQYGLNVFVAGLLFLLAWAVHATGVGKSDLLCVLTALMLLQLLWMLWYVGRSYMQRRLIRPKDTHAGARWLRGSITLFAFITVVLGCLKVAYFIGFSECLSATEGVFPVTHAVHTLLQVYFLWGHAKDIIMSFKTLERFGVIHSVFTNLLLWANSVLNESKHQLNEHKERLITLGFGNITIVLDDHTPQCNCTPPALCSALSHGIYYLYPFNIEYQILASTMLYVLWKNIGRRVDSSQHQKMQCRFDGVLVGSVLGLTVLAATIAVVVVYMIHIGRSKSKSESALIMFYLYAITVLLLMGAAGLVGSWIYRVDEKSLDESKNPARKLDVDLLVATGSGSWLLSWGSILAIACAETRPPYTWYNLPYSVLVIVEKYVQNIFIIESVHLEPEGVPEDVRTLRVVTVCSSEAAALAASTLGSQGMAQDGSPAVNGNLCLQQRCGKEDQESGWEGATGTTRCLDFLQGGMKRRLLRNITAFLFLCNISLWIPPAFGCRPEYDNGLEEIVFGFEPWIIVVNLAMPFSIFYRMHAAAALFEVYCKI

mOtop1 R554H = mOtop1 R554H (Mus musculus, UniProt Q80VM9, R554H); assay: patch-clamp, mOtop1 mutant; details: Fig 5G, H
mOtop1 R554H, sequence (Q80VM9 whole entry R554H): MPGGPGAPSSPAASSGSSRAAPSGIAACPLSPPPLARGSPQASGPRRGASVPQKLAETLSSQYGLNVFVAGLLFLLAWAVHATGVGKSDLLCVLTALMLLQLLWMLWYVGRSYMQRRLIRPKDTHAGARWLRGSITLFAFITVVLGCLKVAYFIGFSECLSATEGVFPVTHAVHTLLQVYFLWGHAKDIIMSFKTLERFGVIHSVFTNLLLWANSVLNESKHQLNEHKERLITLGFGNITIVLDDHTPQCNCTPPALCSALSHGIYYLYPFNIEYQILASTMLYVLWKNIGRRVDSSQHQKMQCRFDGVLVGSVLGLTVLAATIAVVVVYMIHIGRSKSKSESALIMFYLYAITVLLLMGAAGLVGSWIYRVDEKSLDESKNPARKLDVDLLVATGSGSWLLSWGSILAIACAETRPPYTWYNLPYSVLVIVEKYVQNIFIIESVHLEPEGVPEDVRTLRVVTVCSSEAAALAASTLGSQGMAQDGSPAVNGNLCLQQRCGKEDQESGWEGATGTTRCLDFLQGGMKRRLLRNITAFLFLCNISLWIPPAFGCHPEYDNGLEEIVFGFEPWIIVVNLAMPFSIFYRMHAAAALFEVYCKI

CC(C)c1noc2ncc(C(=O)c3ccccc3O)cc12 [HIMOP, (2-hydroxyphenyl)-(3-propan-2-yl-5-isoxazolo[5,4-b]pyridinyl)methanone]
sensitivity of channel to compound (KV3.3): completely resistant | sensitivity of channel to compound (ASIC1a): completely resistant | inhibition ratio (hERG): 8.5% | inhibition ratio (NaV1.5): 8.9% | sensitivity of channel to compound (Kir2.1): completely resistant | sensitivity of channel to compound (CaV3.1; vs 0.1% DMSO): completely resistant | inhibition ratio (NaV1.7): 11.3%

Cc1ccc(C(=O)Nc2ccc3ccccc3c2)o1 [MFaN, 5-methyl-N-2-naphthyl-2-furamide]
sensitivity of channel to compound (KV3.3): completely resistant | sensitivity of channel to compound (ASIC1a): completely resistant | inhibition ratio (hERG): 13.7% | inhibition ratio (NaV1.5): 14.8% | sensitivity of channel to compound (Kir2.1): completely resistant | inhibition ratio (CaV3.1): 11.7% | sensitivity of channel to compound (NaV1.7; vs 0.1% DMSO): completely resistant | EC50 [1]: 9.2 ± 0.6 µM | effect on mOtop1 current density ([1]; pH 5.5, Fig 4A): significantly increased | effect on mOtop1 current density ([1]; pHs ranging from 4.5 to 6.0): significantly increased | effect of mutation on MFaN's potentiation effect vs WT mOtop1 (mOtop1 R554H): reduced

Cc1cc(NC(=O)c2ccc(Br)o2)ccc1NC(=O)c1ccco1 [B2FAMP, 5-Bromo-N-[4-(2-furoylamino)-3-methylphenyl]-2-furamide]
sensitivity of channel to compound (KV3.3): completely resistant

Source: paper PMC11865470 (Communications Biology, 2025)
